One assay relates to A2780. Description: Inhibitory concentration in vitro for cytotoxic activity against A 2780 human ovarian carcinoma cells. The assay is classed as functional, cell-based. A digest of the protocol:
(§1)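 MTT assay in 96-well plates, seeding 400–1000 cells/well. Cells recover 24 h, then drug in medium is added, three wells per dose. Incubate 5 days at 37 °C in 5% CO₂. Add MTT (3 mg/mL) for 3 h, dissolve formazan in DMSO, read at 540 nm minus 620 nm. Percent growth inhibition per dose comes from duplicate experiments, reported as mean and SD; IC50 is derived from these.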

For assay [1], the system named is Schizosaccharomyces pombe. Description: (§2) Antimicrobial activity against Schizosaccharomyces pombe after 48 hr incubation. The assay is classed as functional. Further details: concentration or dose not given beside the values. A digest of the protocol: (§3)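 Agar diffusion on cellulose disks loaded with 200 µg compound each. Bacteria read after 96 h, yeasts after 48 h. Activity is recorded as the radius in mm, or percent, of the inhibition zone. Squalestatin S1 (200 µg/disk) served as control in the yeast assay.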

Assay [2] deals with Candida albicans. Description: Antimicrobial activity against Candida albicans after 48 hr incubation. The assay is classed as functional. A digest of the protocol: as §3
Assay [3] has as its system Escherichia coli. Description: Antimicrobial activity against the Escherichia coli after 96 hr incubation. The assay is classed as functional. The arrangement: concentration or dose not given beside the values. A digest of the protocol: as §3
In assay [4] the test system is Bacillus subtilis. Description: Antimicrobial activity against Bacillus subtilis after 96h incubation. It counts as functional. In outline: as §3
The subject of assay [5] is Escherichia coli. Description: Antimicrobial activity against Escherichia coli after 96h incubation. The assay is classed as functional. A digest of the protocol:
as §3

For assay [6], the system named is Bacillus subtilis. Description: Antimicrobial activity against Bacillus subtilis after 96 hr incubation. Further details: concentration or dose not given beside the values. It counts as functional. A digest of the protocol:
as §3

The test system of assay [7] is Staphylococcus aureus. Description: Antimicrobial activity against Staphylococcus aureus after 96h incubation. The assay is classed as functional. A digest of the protocol:
as §3

The subject of assay [8] is Schizosaccharomyces pombe. The description is as §2. The assay is classed as functional. A digest of the protocol: as §3
The next assay concerns Saccharomyces cerevisiae. Description: Antimicrobial activity against Saccharomyces cerevisiae after 48 hr incubation. It counts as functional. In outline: as §3
A further assay has as its system K562. Description: Inhibitory concentration in vitro for cytotoxic activity against K 562 human chronic myelogenous leukemia cells. The assay is classed as functional, cell-based. A digest of the protocol:
as §1

Assay [9] concerns Staphylococcus aureus. Description: The compound was evaluated for anti microbial activity against Staphylococcus aureus after 96 hr incubation. The assay is classed as functional. Further details: concentration or dose not given beside the values. In outline:
as §3

In assay [10] the test system is Candida albicans. Description: Anti fungal activity against Candida albicans after 48 hr incubation. It counts as functional. Further details: concentration or dose not given beside the values. In outline:
as §3

pIC50: −log10 of the molar value.

As usually defined, the pIC50 is the IC50 on a negative log10 scale, so that one unit is a factor of ten.

For the compound `Cc1cc(CCc2ccccc2)cc(=O)o1`, the pIC50 in the assay with A2780 and with K562 was under 4.30 each time. Further, the Inhibition came to 11.4% in assay [1]; 0 mm with Candida albicans [2]; 22.7% in the assay on Escherichia coli [3]; 18 mm with Bacillus subtilis [4]; 20 mm in the assay on Escherichia coli [5]; 20.5% in the assay on Bacillus subtilis [6]. The Inhibition in the assay with Staphylococcus aureus [7] was found to be 0 mm; in assay [8], 10 mm; in the assay on Saccharomyces cerevisiae, 0 mm.
Regarding `Cc1cc(-c2ccc(C=O)cc2)cc(=O)o1`, the results for the negative logarithm of the IC50 (pIC50) with A2780 and in the assay with K562 were 4.72 and 4.59, respectively. Also, the Inhibition in assay [1] is 15.9%; in the assay with Candida albicans [2], 0 mm; with Escherichia coli [3] it was 17%; in the assay on Bacillus subtilis [4] it was 18 mm; in the assay on Escherichia coli [5], 15 mm; in the assay with Bacillus subtilis [6], 20.5%. Moreover, the Inhibition with Staphylococcus aureus [7] stood at 18 mm; in assay [8], 14 mm; in the assay on Staphylococcus aureus [9] it was 20.5%; in the assay with Saccharomyces cerevisiae, 0 mm.
As for `CCCCCCC#Cc1cc(C)oc(=O)c1`, the pIC50 in the assay with A2780 was 5.47; in the assay with K562 it was 4.69. Moreover, the Inhibition is listed as 54.5% in [1]; 0 mm in the assay on Candida albicans [2]; 19.3% in the assay with Escherichia coli [3]; 17 mm in the assay with Bacillus subtilis [4]; 17 mm in the assay with Escherichia coli [5]; 19.3% in the assay with Bacillus subtilis [6]. Further, the Inhibition stood at 18 mm in the assay on Staphylococcus aureus [7], 48 mm in assay [8], 20.5% in the assay with Staphylococcus aureus [9] and 0 mm with Saccharomyces cerevisiae.
`Cc1cc(-c2ccc(Cl)cc2)cc(=O)o1`: the pIC50 in the assay on A2780 and in the assay on K562 was under 4.30 throughout. In addition, the Inhibition in the assay with Candida albicans [2] was 0 mm; in the assay with Escherichia coli [3], 22.7%; in the assay on Bacillus subtilis [4], 18 mm; with Escherichia coli [5], 20 mm; with Bacillus subtilis [6] it was 20.5%; with Staphylococcus aureus [7], 20 mm. The Inhibition is on record as 0 mm in assay [8], 22.7% in the assay with Staphylococcus aureus [9] and 0 mm with Saccharomyces cerevisiae.
As to `CCCCc1cc(C)oc(=O)c1`, the pIC50 in the assay on A2780 and in the assay with K562 was under 4.30 throughout. Further, the Inhibition in the assay with Candida albicans [2] was found to be 0 mm; with Escherichia coli [3] it was 25%; with Bacillus subtilis [4], 20 mm; in the assay with Escherichia coli [5], 22 mm; with Bacillus subtilis [6], 22.7%; with Staphylococcus aureus [7], 0 mm. In addition, the Inhibition (in [8]; in the assay on Saccharomyces cerevisiae) was 0 mm each time.
As for `COc1ccc(-c2cc(C)oc(=O)c2)cc1`, the pIC50 in the assay on A2780 and with K562 was under 4.30 throughout. Besides, the Inhibition came out at 22.7% in [1]; 0 mm in the assay on Candida albicans [2]; 22.7% with Escherichia coli [3]; 17 mm in the assay with Bacillus subtilis [4]; 20 mm in the assay on Escherichia coli [5]; 19.3% in the assay on Bacillus subtilis [6]. For the same compound, the Inhibition in the assay with Staphylococcus aureus [7] was determined as 0 mm; in assay [8] it was 20 mm; in the assay with Saccharomyces cerevisiae, 0 mm.
Turning to `CCOCCc1cc(C)oc(=O)c1`, the pIC50 with A2780 and in the assay with K562 was under 4.30 each time. This compound came in with an Inhibition in assay [8] of 0 mm.
For the compound `CCCCCc1cc(C)oc(=O)c1`, the pIC50 with A2780 and in the assay with K562 was under 4.30 throughout. Besides, the Inhibition amounted to 25% in [1]; 0 mm in the assay with Candida albicans [2]; 25% with Escherichia coli [3]; 23 mm in the assay on Bacillus subtilis [4]; 22 mm in the assay on Escherichia coli [5]; 26.1% in the assay on Bacillus subtilis [6]. Moreover, the Inhibition with Staphylococcus aureus [7] came out at 0 mm; in assay [8] it was 22 mm; in the assay on Saccharomyces cerevisiae it was 0 mm.
In the case of `Cc1cc(C#Cc2ccc([N+](=O)[O-])cc2)cc(=O)o1`, the Inhibition in [1] is 10.2%; in the assay with Candida albicans [2], 0 mm; with Bacillus subtilis [4], 6 mm; in the assay with Escherichia coli [5] it was 0 mm; in the assay on Bacillus subtilis [6], 6.8%; in the assay with Staphylococcus aureus [7] it was 0 mm. Further, the Inhibition is 9 mm in assay [8] and 0 mm with Saccharomyces cerevisiae.
As for `CC(=O)Nc1ccc(C#Cc2cc(C)oc(=O)c2)cc1`, the Inhibition came out at 0 mm with Candida albicans [2]; 6 mm with Bacillus subtilis [4]; 0 mm in the assay with Escherichia coli [5]; 6.8% in the assay with Bacillus subtilis [6]; 16 mm in the assay with Staphylococcus aureus [7]; 0 mm in [8]. Moreover, the Inhibition with Staphylococcus aureus [9] is 18.2%; with Saccharomyces cerevisiae, 0 mm.
Take `Cc1cc(C#Cc2ccccc2)cc(=O)o1`: the results for the pIC50 in the assay on A2780 and with K562 were 5.74 and 5.40, respectively. The Inhibition worked out at 42% in assay [1]; 0 mm in the assay with Candida albicans [2]; 22.7% in the assay with Escherichia coli [3]; 19 mm in the assay with Bacillus subtilis [4]; 20 mm in the assay on Escherichia coli [5]; 21.6% with Bacillus subtilis [6]. In addition, the results for the Inhibition (with Staphylococcus aureus [7]; in assay [8]; in the assay on Saccharomyces cerevisiae) were 0 mm, 37 mm and 0 mm, respectively.
As for `Cc1cc(-c2ccccc2)cc(=O)o1`, the pIC50 with A2780 and in the assay on K562 was under 4.30 in each case. Moreover, the Inhibition in the assay on Candida albicans [2] worked out at 0 mm; in the assay on Escherichia coli [3] it was 22.7%; in the assay on Bacillus subtilis [4], 18 mm; in the assay on Escherichia coli [5], 20 mm; with Bacillus subtilis [6], 20.5%; with Staphylococcus aureus [7], 18 mm. Further, the Inhibition was 0 mm in [8], 20.5% with Staphylococcus aureus [9] and 0 mm in the assay on Saccharomyces cerevisiae.
As for `Cc1ccc(-c2cc(C)oc(=O)c2)cc1`, the pIC50 with A2780 and in the assay on K562 was under 4.30 in each case. The Inhibition in the assay on Candida albicans [2] is reported as 0 mm; in the assay with Escherichia coli [3] it was 20.4%; with Bacillus subtilis [4], 19 mm; in the assay on Escherichia coli [5], 18 mm; with Bacillus subtilis [6] it was 21.6%; in the assay on Staphylococcus aureus [7], 0 mm. Also, the Inhibition (in assay [8]; in the assay on Saccharomyces cerevisiae) was 0 mm in each case.
In the case of `Cc1cc(/C=C/c2ccccc2)cc(=O)o1`, the pIC50 in the assay with A2780 and in the assay with K562 was under 4.30 each time. Further, the Inhibition in [1] came out at 20.5%; in the assay on Candida albicans [2], 0 mm; in the assay on Escherichia coli [3], 19.3%; in the assay with Bacillus subtilis [4], 18 mm; in the assay on Escherichia coli [5] it was 17 mm; in the assay on Bacillus subtilis [6], 20.5%. Also, the Inhibition is given as 0 mm with Staphylococcus aureus [7], 18 mm in assay [8] and 0 mm in the assay on Saccharomyces cerevisiae.
In the case of `CCCC/C=C/c1cc(C)oc(=O)c1`, the Inhibition worked out at 45.5% in assay [1]; 24 mm in the assay on Candida albicans [2]; 20.5% with Escherichia coli [3]; 18 mm in the assay with Bacillus subtilis [4]; 18 mm with Escherichia coli [5]; 20.5% in the assay on Bacillus subtilis [6]. The Inhibition in the assay with Staphylococcus aureus [7] came out at 0 mm; in [8], 40 mm; in the assay with Saccharomyces cerevisiae, 0 mm; with Candida albicans [10] it was 27.3%.

(Values after ChEMBL document CHEMBL1135862, “Bioactive 4-substituted-6-methyl-2-pyrones with promising cytotoxicity against A2780 and K562 cell lines” (Bioorg Med Chem Lett, 2002).)
